Reference: ChEMBL document CHEMBL1149788, “Synthesis and biochemical evaluation of guanidino-alkyl-ribitol derivatives as nucleoside hydrolase inhibitors” (Eur J Med Chem, 2008)

Experiments:
IAG-nucleoside hydrolase = molecular target: T1, IAG-nucleoside hydrolase (Trypanosoma vivax, UniProt Q9GPQ4); assay: Inhibition of Trypanosoma vivax IAG-nucleoside hydrolase expressed in Escherichia coli WK6
T1 sequence (Q9GPQ4 whole entry): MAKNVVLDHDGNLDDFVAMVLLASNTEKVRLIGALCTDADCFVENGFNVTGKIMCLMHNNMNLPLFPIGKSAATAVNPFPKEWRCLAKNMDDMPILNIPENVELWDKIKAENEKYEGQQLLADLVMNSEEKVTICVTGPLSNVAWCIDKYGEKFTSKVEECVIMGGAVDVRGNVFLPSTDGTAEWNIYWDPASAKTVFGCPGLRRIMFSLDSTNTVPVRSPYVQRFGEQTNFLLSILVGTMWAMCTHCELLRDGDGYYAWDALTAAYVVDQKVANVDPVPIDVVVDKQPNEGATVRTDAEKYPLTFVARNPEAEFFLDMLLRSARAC
How it was run: (§1)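 His6-tagged enzyme purified by Ni-NTA then Superdex-200 gel filtration; concentration per monomer from ε280 47752 M⁻¹ cm⁻¹. Initial rates of hydrolysis of fixed p-nitrophenyl-β-D-ribofuranoside at ≥5 inhibitor concentrations, 50 mM phosphate pH 7.0, 35 °C. p-Nitrophenolate release read at 400 nm (ε 12 mM⁻¹ cm⁻¹). Ki from competitive-inhibition fit via Dixon plot (1/vi vs I).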

[1] = molecular target: T2, IAG-nucleoside hydrolase (Trypanosoma vivax) (UniProt Q9GPQ4); assay: Binding affinity to Trypanosoma vivax IAG-nucleoside hydrolase; how it was run: as §1
T2 sequence (whole entry): T1 sequence (Q9GPQ4 whole entry)

Row | Structure (SMILES) | Ki (IAG-nucleoside hydrolase) | Activity [1]
1 | N=C(N)Nc1ccc(CN2C[C@H](O)[C@H](O)[C@H]2CO)cc1 | 7 µM | 
2 | O[C@@H]1[C@H](O)[C@H](O)CO[C@H]1O |  | 148 mM
3 | OC[C@H]1NC[C@H](O)[C@@H]1O [IMINORIBITOL] | 6.1 µM | 
4 | NC(=O)[C@@H]1O[C@H](CO)[C@H](O)[C@@H]1O | 4500 µM | 
5 | N=C(N)NCCCN1C[C@H](O)[C@H](O)[C@H]1CO | 40 µM | 
6 | CC(C[C@@H]1O[C@H](CO)[C@@H](O)[C@H]1O)N=C(N)N (some centres undefined) | 685 µM | 
7 | OCC1[C@@H](O)[C@@H](O)CN1Cc1ccccc1 (single isomer, unassigned) | 59 µM | 
8 | C[N+](C)(C)C[C@@H]1O[C@H](CO)[C@@H](O)[C@H]1O | 1280 µM | 
9 | NC(N)=NC[C@@H]1O[C@H](CO)[C@@H](O)[C@H]1O | 545 µM | 

Next, values leading:

Row | Ki (IAG-nucleoside hydrolase) | Activity [1] | Structure (SMILES)
10 | 309 µM |  | NC(N)=NCC[C@@H]1O[C@H](CO)[C@@H](O)[C@H]1O
11 | 6.7 µM |  | N=C(N)c1ccc(CN2C[C@H](O)[C@H](O)[C@H]2CO)cc1
12 | 18 µM |  | N=C(N)NCC[C@@H]1N[C@H](CO)[C@@H](O)[C@H]1O
13 | 677 µM |  | NC(N)=NCCC[C@@H]1O[C@H](CO)[C@@H](O)[C@H]1O
14 | 286 µM |  | NC(N)=NCCN1C[C@H](O)[C@H](O)[C@H]1CO
